ChEMBL document CHEMBL1156127, “Synthesis, anticonvulsant activity and 3D-QSAR study of some prop-2-eneamido and 1-acetyl-pyrazolin derivatives of aminobenzothiazole” (Eur J Med Chem, 2010)

What was measured:
[1] = organism: Mus musculus; assay: Protection index, ratio of TD50 to ED50 by MES test for albino mouse; format: functional
Outline: (§1)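 Mice were trained on a 3.2 cm rod turning at 6 rpm, then dosed ip at 20–1000 µmol/kg and tested at 0.5 h. […] PI = TD50/ED50, with ED50 from the MES test.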

[2] = system: Rattus norvegicus; assay: Hepatotoxicity in albino rat assessed as serum SGOT level at 100 umol/kg, ip after 15 days (Rvb= 92.2 +/- 2.78); conditions: in vivo, 360 h
[3] = Neurotoxicity in ip dosed albino mouse during 1 min by rotarod test; format: toxicity, organism-based; conditions: in vivo; outline: as §1
[4] = system: Mus musculus; assay: Anticonvulsant activity in ip dosed albino mouse treated 0.5 hrs before PTZ challenge by scPTZ test; format: functional
Outline: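 Compound given ip (20–1000 µmol/kg in 0.5% methyl cellulose) 0.5 h before pentylenetetrazole, which was dissolved in 0.9% NaCl and injected subcutaneously in the posterior midline of mice. Onset and severity of convulsions were scored, and ED50 was derived.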

[5] = system: Rattus norvegicus; assay: CNS toxicity in albino rat assessed as duration of immobility at 100 umol/kg, ip after 0.5 hrs by Porsolt's swimpool test (Rvb= 128 +/- 2.4); conditions: in vivo
[6] = system: Rattus norvegicus; assay: Hepatotoxicity in albino rat assessed as serum SGPT level at 100 umol/kg, ip after 15 days (Rvb= 35.4 +/- 2.68); conditions: in vivo, 360 h
[7] = system: Mus musculus; assay: Behavioral effect in albino mouse assessed as change in locomotor activity during 10 mins at 100 umol/kg, ip after 0.5 hrs; format: functional
Outline: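 Mouse activity counted by actophotometer for 10 min 24 h before dosing, then again 0.5 h after 100 µmol/kg ip. % change = 100 − [(post × 100)/pre]. N = 6, mean ± SEM, Student's t test at p < 0.05.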

[8] = system: Mus musculus; assay: Anticonvulsant activity in ip dosed albino mouse assessed as absence of hind limb tonic extension after 0.5 hrs by MES test; format: functional, Hindlimb; conditions: for ED50: Mus musculus, albino, Hindlimb, ip, 0.5 h
Outline: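 Mice given compound ip at 20–1000 µmol/kg, suspended in 0.5% methyl cellulose/water. Seizure induced 0.5 h later by electroconvulsometer, 50 mA, 60 cycle alternating current, 0.25 s via ear clip electrodes. Protection is reduced duration or absence of hind limb tonic extension. ED50 from at least three doses giving 10–90% protection.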

[9] = system: Rattus norvegicus; assay: CNS toxicity in albino rat assessed as duration of immobility at 100 umol/kg, ip after 0.5 hrs by Porsolt's swimpool test (Rvb= 87 +/- 1.5); conditions: in vivo
[10] = system: Rattus norvegicus; assay: CNS toxicity in albino rat assessed as duration of immobility at 100 umol/kg, ip after 0.5 hrs by Porsolt's swimpool test (Rvb= 97 +/- 2.2); conditions: in vivo
[11] = system: Rattus norvegicus; assay: CNS toxicity in albino rat assessed as duration of immobility at 100 umol/kg, ip after 0.5 hrs by Porsolt's swimpool test (Rvb= 113 +/- 3.1); conditions: in vivo

SMILES: CC(=O)N1N=C(Nc2nc3ccc(C)cc3s2)CC1c1ccc(O)cc1 (centres undefined)
- PI [1]: 3.14
- Activity [2]: 89.6 U/ml
- TD50 at 1 min [3]: 157 µmol/kg
- ED50 [4]: 54.3 µmol/kg
- Activity [5]: 136 s
- Activity [6]: 30.2 U/ml
- Activity [7]: 20.94%
- pED50 [8]: 4.3
- ED50 [8]: 50.2 µmol/kg

SMILES: CC(=O)N1N=C(Nc2nc3ccc(C)cc3s2)CC1c1ccc(Cl)cc1 (centres undefined)
- PI [1]: 4.86
- Activity [2]: 93.3 U/ml
- TD50 at 1 min [3]: 123 µmol/kg
- ED50 [4]: 27.5 µmol/kg
- Activity [9]: 91 s
- Activity [6]: 33.1 U/ml
- Activity [7]: 35.62%
- pED50 [8]: 4.59
- ED50 [8]: 25.5 µmol/kg

SMILES: COc1ccc(C2CC(Nc3nc4ccc(C)cc4s3)=NN2C(C)=O)cc1 (centres undefined)
- PI [1]: 4.68
- Activity [2]: 95.4 U/ml
- TD50 at 1 min [3]: 174 µmol/kg
- ED50 [4]: 39.4 µmol/kg
- Activity [6]: 38.4 U/ml
- Activity [10]: 163 s
- Activity [7]: 2.08%
- pED50 [8]: 4.43
- ED50 [8]: 37.3 µmol/kg

SMILES: COc1ccc(C2CC(Nc3nc4ccc(C)cc4s3)=NN2C(C)=O)cc1O (centres undefined)
- PI [1]: 1.99
- TD50 at 1 min [3]: 147 µmol/kg
- ED50 [4]: 75.6 µmol/kg
- Activity [7]: 29.5%
- Activity [11]: 177 s
- pED50 [8]: 4.13
- ED50 [8]: 73.9 µmol/kg
